Test results taken from article PMC10782576 (ACS infectious diseases, 2019).
Entries after “also recorded” stand apart in the source; their conditions may differ. Like-named read-outs stand apart in the source and are kept apart here.

What was measured:
[1] = system: Ect1/E6E7 normal-type human ectocervical cells; assay: mammalian cell cytotoxicity counter screen, Ect1/E6E7; format: cell-based; conditions: for Selectivity Index SIEct1: (EC50 for Ect1 cells)/(EC50 for T. vaginalis); for EC50: read-out: EC50 Ect1 Normal Cervical, Ect1/E6E7 cytotoxicity
Trichomonas vaginalis = assay: imaging-based T. vaginalis viability assay; format: cell-based; conditions: for EC50: Trichomonas vaginalis; for effect of oxygen level on antitrichomonal activity: aerobic, microaerophilic and anaerobic atmospheres compared; for extent of elimination of trichomonads: strict anaerobic atmosphere; for EC50 T. vaginalis: imaging assay, 17 h incubation, microaerophilic unless specified
[2] = system: Lactobacillus acidophilus; assay: Lactobacillus acidophilus viability assay; format: cell-based; conditions: for effect on growth and viability of L. acidophilus: anaerobic conditions, at the concentrations tested (Figure 8); for EC50: read-out: EC50 L. acidophilus, anaerobic, 18 h
Procedure, shortened: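 Bacteria from MRS agar colonies were suspended in MRS broth, vortexed and dispensed into 96-well plates. Test compound was added in DMSO (0.5% final). Baseline OD 600 nm was read, then plates were incubated 18 h at 37 °C under anaerobic conditions (GasPak EZ Anaerobe sachets). OD 600 nm was read again to determine change from baseline.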

[3] = system: NIH/3T3 mouse fibroblast cells; assay: mammalian cell cytotoxicity counter screen, NIH/3T3; format: cell-based; conditions: read-out: EC50 3T3 Mouse Fibroblast; NIH/3T3 cytotoxicity
Procedure, shortened: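 NIH/3T3 mouse fibroblasts were maintained in DMEM with 5% FetalClone III. Viability was read by MTT or by a Calcein AM/Hoechst 33342 live-cell-area imaging assay. For imaging, a DMSO stock (40 μM Calcein AM, 160 μM Hoechst) was diluted 1:5 in PBS and added. After 30 min, Hoechst-stained nuclei were imaged and cells were scored live or dead by green fluorescence.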

T. vaginalis infection = conditions: after a single course of treatment; cited from earlier work
[4] = 17 h, read-out: EC50 T. vaginalis

Row | Compound | effect of oxygen level on antitrichomonal activity (Trichomonas vaginalis) | EC50 [1] [µM] | EC50 [2] [µM] | EC50 [3] [µM] | further results
1 | COC1=CC(=O)c2c(O)c3c(c(O)c2C1=O)CC(C)(O)OC3 (stereo not drawn) [compound 1, fusarubin] | decreased as oxygen was introduced |  |  |  | Selectivity Index SIEct1 [1]: 30; EC50 (Trichomonas vaginalis; [4]): 2.5 µM; extent of elimination of trichomonads (Trichomonas vaginalis): partial elimination
2 | COC1=CC(=O)c2c(O)c(C)c(CC(C)=O)c(O)c2C1=O [compound 2, javanicin] |  |  |  |  | Selectivity Index SIEct1 [1]: 3.1; EC50 (Trichomonas vaginalis; [4]): 1.3 µM
3 | COC1=CC(=O)c2c(O)ccc(O)c2C1=O [compound 9, 2-Methoxynaphthazarin] | decreased as oxygen was introduced |  |  |  | extent of elimination of trichomonads (Trichomonas vaginalis): complete elimination
4 | O=C1C(O)=C([C@H]2CC[C@H](c3ccc(Cl)cc3)CC2)C(=O)c2ccccc21 [compound 37, atovaquone, reference compound] |  |  |  |  | Selectivity Index SIEct1 [1]: < 0.1
5 | COC(=O)[C@@]12Oc3cc4c(c(O)c3C(=O)C1=C(O)CC[C@@H]2O)[C@@H]1C=C[C@@]2(C4)C(=O)c3cc(C)cc(O)c3C(O)=C2C1=O [compound 46, xanthoquinodin A1] | maintained consistent potency |  |  |  | Selectivity Index SIEct1 [1]: ~ 20; effect on growth and viability of L. acidophilus [2]: near equipotent activity against T. vaginalis and L. acidophilus; also recorded: significant inhibition; EC50 (Trichomonas vaginalis; read-out: average EC50 against T. vaginalis): 3 µM
6 | C/C=C/[C@@H]1C=C[C@@H]2C[C@H](C)CC[C@H]2[C@]1(C)/C(O)=C1/C(=O)[C@@H](CO)N(C)C1=O [compound 49, 5’-epiequisetin] |  |  |  |  | EC50 T. vaginalis (Trichomonas vaginalis): Inactive
7 | C/C=C/[C@@H]1C=C[C@@H]2C[C@H](C)CC[C@H]2[C@]1(C)/C(O)=C1/C(=O)N[C@@H](CO)C1=O [compound 50, trichosetin] |  | 34 | > 50 | 30 | 
8 | CC1=C[C@H]2C[C@@H](C)CC[C@@H]2[C@@](C)(/C(O)=C2\C(=O)[C@H](CO)N(C)C2=O)[C@H]1/C=C/C=C/C[C@@H](C)O [compound 52, 5’-epipyrrolocin A] |  |  |  |  | EC50 T. vaginalis (Trichomonas vaginalis): Inactive
9 | C/C=C/C=C/C1C(C)=CC2CC(C)CCC2C1(C)/C(O)=C1\C(=O)NC(CO)C1=O (stereo not drawn) [compound 53, beauversetin] | no statistically significant change in EC50 value | 35 | > 50 | 35 | effect on growth and viability of L. acidophilus [2]: no effect
10 | C/C=C/C=C/[C@H]1C(C)=C[C@H]2C[C@@H](C)CC[C@@H]2[C@@]1(C)/C(O)=C1/C(=O)N[C@@H](CO)C1=O [compound 54, 5’-epibeauversetin] |  |  |  |  | EC50 T. vaginalis (Trichomonas vaginalis): Inactive
11 | C/C=C/C=C/[C@H]1C(C)=C[C@H]2C[C@@H](C)CC[C@@H]2[C@@]1(C)/C(O)=C1\C(=O)[C@H](CO)N(C)C1=O [compound 56, 5’-epiphomasetin] |  |  |  |  | EC50 T. vaginalis (Trichomonas vaginalis): Inactive
12 | Cc1ncc([N+](=O)[O-])n1CCO [metronidazole, reference compound] | maintained consistent potency |  |  |  | patients cleared of the infection (T. vaginalis infection): > 90%; effect on growth and viability of L. acidophilus [2]: no inhibition
13 | CCS(=O)(=O)CCn1c([N+](=O)[O-])cnc1C [tinidazole] |  |  |  |  | patients cleared of the infection (T. vaginalis infection): > 90%
14 | equisetin [compound 48] |  | 35 | > 50 | 100 | toxicity to / inhibition of L. acidophilus ([2]; at concentrations up to 50 μM): non-toxic
15 | phomasetin [compound 55] |  | 7 | > 50 | 10 | 
16 | pyrrolocin A [compound 51] |  | 10 | > 50 | 6 | 
